Assay results as given in ChEMBL document CHEMBL4118191, “Novel oxazolxanthone derivatives as a new type of α-glucosidase inhibitor: synthesis, activities, inhibitory modes and synergetic effect” (Bioorg Med Chem, 2018).
Active and inactive are the calls of the source. No cut-off for these calls is given here.

Assays:
[1] = Inhibition of Saccharomyces cerevisiae alpha-glucosidase using PNP glycoside as substrate preincubated for 30 mins followed by substrate addition measured after 60 secs by spectrophotometric method
Summary of the method: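 Yeast α-glucosidase was pre-incubated with inhibitor for 30 min at 37 °C before substrate addition. The reaction ran 60 s at 37 °C and was read by absorbance at 400 nm. Five inhibitor concentrations were bracketed around a first-round IC50 estimate, each in triplicate, and mean values were taken.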

[2] = Non-competitive inhibition of Saccharomyces cerevisiae alpha-glucosidase using varying levels of PNP glycoside as substrate preincubated for 30 mins followed by substrate addition measured after 60 secs by Lineweaver-Burk plot analysis
Summary of the method: (§1)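 Mode of inhibition came from Lineweaver–Burk double-reciprocal plots. At each fixed inhibitor concentration, yeast α-glucosidase activity was measured over varying PNP glycoside concentrations. Enzyme–inhibitor mixtures were in 50 mM phosphate buffer, pH 6.8, with 5% v/v DMSO, and were pre-incubated 30 min at 37 °C before substrate addition. The reaction ran 60 s at 37 °C and was read at 400 nm.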

[3] = test system: Saccharomyces cerevisiae; test: Competitive inhibition of Saccharomyces cerevisiae alpha-glucosidase at 50 to 60 uM using varying levels of PNP glycoside as substrate preincubated for 30 mins followed by substrate addition measured after 60 secs by Lineweaver-Burk plot analysis; summary of the method: as §1
[4] = Solubility of the compound; assay type: physicochemical
[5] = test system: Saccharomyces cerevisiae; test: (§2) Synergistic inhibition of Saccharomyces cerevisiae alpha-glucosidase at 1:1 molar ratio of compound to 5-methoxy-2-(4-methoxyphenyl)-6H-xantheno [4, 3-d] oxazol-6-one using PNP glycoside as substrate preincubated for 30 mins followed by substrate addition measured after 60 secs by spectrophotometric method relative to control
Summary of the method: (§3)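 Single-point inhibition of yeast α-glucosidase, tested individually and as a 1:1 molar mixture at a fixed total concentration of 2. Inhibitor and enzyme were pre-incubated 30 min at 37 °C, then substrate was added. The reaction ran 60 s at 37 °C with absorbance read at 400 nm. Percent inhibition is relative to control.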

[6] = test system: Saccharomyces cerevisiae; test: Inhibition of Saccharomyces cerevisiae alpha-glucosidase at 2 uM using PNP glycoside as substrate preincubated for 30 mins followed by substrate addition measured after 60 secs by spectrophotometric method relative to control; summary of the method: as §3
[7] = as §2, with “4:6” for “1:1”, “method” for “method relative to control”
Summary of the method: (§4)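 Yeast α-glucosidase IC50 was determined for the two-inhibitor mixture at a 4:6 molar ratio and for each inhibitor alone. Pre-incubation was 30 min at 37 °C, followed by a 60 s reaction at 37 °C read at 400 nm. Five concentrations were run in triplicate and means taken. Ratios compare single-compound IC50 with mixture IC50.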

[8] = test system: Saccharomyces cerevisiae; test: as §2, with “compound alone” for “control”; summary of the method: as §3
[9] = test system: Saccharomyces cerevisiae; test: Ratio of compound alone IC50 to compound IC50 in presence of 5-methoxy-2-(4-methoxyphenyl)-6H-xantheno [4, 3-d] oxazol-6-one for Saccharomyces cerevisiae alpha-glucosidase; summary of the method: as §4
[10] = test system: Saccharomyces cerevisiae; test: Ratio of IC50 for synergistic inhibition of Saccharomyces cerevisiae alpha-glucosidase assessed as 5-hydroxy-2-(4-methoxyphenyl)-6H-xantheno [4, 3-d] oxazol-6-one IC50 to IC50 for Saccharomyces cerevisiae alpha-glucosidase; summary of the method: as §4
[11] = test system: Saccharomyces cerevisiae; test: as §2, with “5-hydroxy-2-(4-methoxyphenyl)-6H-xantheno” for “5-methoxy-2-(4-methoxyphenyl)-6H-xantheno”; summary of the method: as §3
[12] = test system: Saccharomyces cerevisiae; test: as §2, with “5-hydroxy-2-(4-methoxyphenyl)-6H-xantheno” for “5-methoxy-2-(4-methoxyphenyl)-6H-xantheno”, “compound alone” for “control”; summary of the method: as §3

| IC50 [1] [µM] | further results | SMILES |
| --- | --- | --- |
| 6.3 | Ki [2]: 6.8 µM | O=c1c2ccccc2oc2c1c(O)cc1oc(-c3c(F)cc(F)cc3F)nc12 |
| 38.5 |  | O=c1c2ccccc2oc2c1c(O)cc1oc(C3CCCCC3)nc12 |
| 127 |  | Nc1c(O)cc(O)c2c(=O)c3ccccc3oc12 |
| 186 |  | O=c1c2ccccc2oc2cc(O)cc(O)c12 |
| 8.8 |  | O=c1c2ccccc2oc2c1c(O)cc1oc(-c3ccc(Cl)cc3)nc12 |
| 8.4 |  | O=c1c2ccccc2oc2c1c(O)cc1oc(-c3ccccc3F)nc12 |
| 64.4 | inhibition [3]: Active | Cc1nc2c(cc(O)c3c(=O)c4ccccc4oc32)o1 |
| 60.3 |  | OC[C@H]1NC[C@H](O)[C@@H](O)[C@@H]1O [DUVOGLUSTAT] |
| 26.9 |  | O=c1c2ccccc2oc2c1c(O)cc1oc(-c3ccc(C(F)(F)F)cc3)nc12 |
| 6.7 |  | O=c1c2ccccc2oc2c1c(O)cc1oc(-c3ccc(F)cc3)nc12 |
| 9.9 | solubility [4]: Soluble | COc1cc2oc(-c3ccc(Cl)cc3)nc2c2oc3ccccc3c(=O)c12 |
| 7.1 | inhibition [5]: 41.9%; inhibition [6]: 21.7%; IC50 [7]: 1.9 µM; fold change (FC) [8]: 2; Ki [2]: 5.3 µM; Ratio IC50 [9]: 3.5 | COc1ccc(-c2nc3c(cc(O)c4c(=O)c5ccccc5oc43)o2)cc1 |
| 8.6 | Ratio IC50 [10]: 4; inhibition [11]: 41.9%; fold change (FC) [12]: 2; inhibition [6]: 20.3%; solubility [4]: Soluble; Ki [2]: 7.4 µM | COc1ccc(-c2nc3c(cc(OC)c4c(=O)c5ccccc5oc43)o2)cc1 |
| 286 |  | O=c1c2ccccc2oc2c([N+](=O)[O-])c(O)cc(O)c12 |
| 8.9 |  | O=c1c2ccccc2oc2c1c(O)cc1oc(-c3cccc(F)c3)nc12 |
| 11 |  | O=c1c2ccccc2oc2c1c(O)cc1oc(-c3ccc(Br)cc3)nc12 |
| 8.3 |  | Nc1ccc(-c2nc3c(cc(O)c4c(=O)c5ccccc5oc43)o2)cc1 |
| 18.3 |  | O=c1c2ccccc2oc2c1c(O)cc1oc(-c3ccccc3)nc12 |
| 7.3 |  | O=c1c2ccccc2oc2c1c(O)cc1oc(-c3ccc(O)cc3)nc12 |
| 19.1 |  | Cc1ccc(-c2nc3c(cc(O)c4c(=O)c5ccccc5oc43)o2)cc1 |
| 24.5 |  | O=c1c2ccccc2oc2c1c(O)cc1oc(-c3ccc([N+](=O)[O-])cc3)nc12 |
| 19.6 | solubility [4]: Soluble | COc1cc2oc(-c3ccccc3)nc2c2oc3ccccc3c(=O)c12 |
